Assay outcomes from PubChem.
FGF22 binding-1 = binders of recombinant human FGF22 by thermal shift; 1.5% of 340,000 active; activity (Tm shift, normalised), % at 9.99 µM; Q9HCT0; AID 651658; SYPRO orange fluorescence; percent of sucrose octasulfate shift, DMSO zero;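 active means mean Tm shift, scaled 0 neutral to 100 positive control, at about 1.3% or above, every replicate too, limit read from the data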
SIRT5 inh = sirtuin-5 (human) deacylase inhibition. Q9NXA8. Purified SirT5, succinyl-peptide AMC, trypsin-coupled fluorescence. inhibition, % at 15 µM. 1.1% of 330,000 active. AID 652115; in the data active means inhibition above about 15%
miR122 inh = miR-122 inhibition in Huh7 cells | 0.3% of 340,000 active | Huh7 miR-122 Renilla luciferase sensor, 48 h; neutral wells = 0, positive control = 100 | activation (reporter increase), % at 12.5 µM;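 active means mean replicate activation score at least 90 and every replicate individually at or above 90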;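 further: higher luciferase means less miR-122 activity so hits act as miR-122 inhibitors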
E-sel inducer = E-selectin induction on HUVECs. P16581. HUVEC E-selectin immunofluorescence imaging; normalized: neutral wells 0, TNF-alpha wells 100. activation, % at 7.58 µM. 0.37% of 260,000 active;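 active means mean E-selectin-positive cell signal at least 10% of the positive control, reached in at least 60% of replicates, without over 20% cell loss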
Target sequence (P16581 whole entry, looked up): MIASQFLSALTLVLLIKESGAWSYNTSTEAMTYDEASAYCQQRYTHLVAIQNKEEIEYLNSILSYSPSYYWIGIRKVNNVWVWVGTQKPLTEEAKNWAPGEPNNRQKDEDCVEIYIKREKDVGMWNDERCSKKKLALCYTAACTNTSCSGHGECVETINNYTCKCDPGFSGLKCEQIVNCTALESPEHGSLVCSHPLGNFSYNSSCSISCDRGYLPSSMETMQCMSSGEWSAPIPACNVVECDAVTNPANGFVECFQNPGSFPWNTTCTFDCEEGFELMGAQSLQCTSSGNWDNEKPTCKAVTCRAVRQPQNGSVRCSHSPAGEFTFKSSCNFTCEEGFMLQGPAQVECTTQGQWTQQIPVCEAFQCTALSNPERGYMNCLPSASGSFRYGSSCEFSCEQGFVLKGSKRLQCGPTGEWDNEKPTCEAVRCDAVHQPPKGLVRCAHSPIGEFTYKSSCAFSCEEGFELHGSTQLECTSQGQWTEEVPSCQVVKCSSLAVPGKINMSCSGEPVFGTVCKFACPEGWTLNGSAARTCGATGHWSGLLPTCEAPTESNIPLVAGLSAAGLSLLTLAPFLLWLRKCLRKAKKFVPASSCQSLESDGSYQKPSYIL
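Assay system: HUVEC primary endothelial cells. Input: 3,000 HUVEC seeded per well. Doses: one compound dose added by pin transfer. Read-out basis: % PE-positive cells. Benchmarks: TNF-alpha high, DMSO low. Detection: immunofluorescence imaging. Buffer or medium: EGM-2, gelatin.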
S100A4 inh HTS = blocks human S100A4 binding to myosin IIA peptide; P26447; S100A4/TAMRA-MyoIIA peptide fluorescence polarization; inhibition, % at 10.7 µM; 0.14% of 360,000 active; AID 652163;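 active means mean inhibition of at least 70% across replicates, with every replicate also reaching that level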
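incubation = readout 5 min after mixing, signal stable up to 60 min | system = S100A4 monomer protein | buffer or medium = HEPES pH 7.2 with CaCl2, KCl, NaCl, DTT, Triton | benchmarks = neutral control DMSO, positive control TFP | also added = fluorescent myosin IIA peptide, 5 nM | compound dosing = one concentration per compound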
FGF22 binding-2 = FGF22 (human) binding in thermal shift; shares compounds with FGF22 binding-1; recombinant FGF22 thermal shift, SYPRO orange fluorescence; thermal shift activity, °C (ΔTm) at 38 µM; 2% of 1,000 active;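 active means fitted rise in melting shift crosses a set limit at or below the top valid dose tested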
SYPRO no-protein = counter-screen for FGF22 binders: compound-only thermal shift, no protein; shares compounds with FGF22 binding-1; compound-only SYPRO orange thermal shift counter-screen; AC50, µM (highest dose often 38 µM); 2% of 1,000 active; AID 743019;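 active means rising signal whose fitted curve reaches the 0.54 level within the top valid dose, showing a melting point, actives reach about 13 µM in these data; inactive means the rest, including activity in the opposite direction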; further: value is where the raw curve crosses a fixed level and not half-maximal
Hits are given with their value; - = inactive; . = no result given. Hits are enriched below; roughly 2.5% of the tested compounds scored in any of these assays.

SMILES	FGF22 binding-1	SIRT5 inh	miR122 inh	E-sel inducer	S100A4 inh HTS	FGF22 binding-2	SYPRO no-protein
COc1ccc2c3c(n(C)c2c1)[C@H](CO)N(C(=O)Cc1ccccn1)CC31CCN(Cc2ccccn2)CC1	-	.	.	-	-	.	.
COc1cc(C=O)ccc1OCc1cn(CC(=O)c2ccc(O)cc2)nn1	-	.	-	-	-	.	.
NS(=O)(=O)c1ccc(NC(=O)Nc2cccc(Cl)c2)cc1	2.2	-	.	.	-	-	-
Cc1noc(C)c1S(=O)(=O)Nc1cccc2c1O[C@H](CN(C)Cc1ccncc1)[C@H](C)CN([C@@H](C)CO)C2=O	-	-	-	-	-	.	.
CC(=O)Nc1ccc(S(=O)(=O)Nc2nc3ccc([N+](=O)[O-])cc3s2)cc1	3.4	-	.	.	-	-	-
COc1cccc(C(=O)Nc2ccc3c(c2)C(=O)N(C)C[C@H](OC)[C@@H](C)CN(C(C)=O)[C@H](C)CO3)c1	-	-	.	-	-	.	.
CC1(C(=O)NS(=O)(=O)c2ccc(Cl)cc2)CCN1C(=O)Cc1ccc(Cl)cc1Cl (centres undefined)	1.5	-	-	-	-	-	-
CC(=O)c1ccc(NC(=O)c2noc(C(C)C)c2[N+](=O)[O-])cc1	1.7	-	.	-	-	-	-
COCC(=O)Nc1ccc2c(c1)[C@@H]1C[C@@H](CC(=O)NCc3ccccn3)O[C@@H](CO)[C@@H]1O2	1.3	-	-	-	-	-	-
O=C(N[C@H]1CC[C@H](CCn2cc(C3(O)CCCC3)nn2)O[C@@H]1CO)C1CCCCC1	1.8	-	.	-	-	-	-
COc1ccc2c(/C=N/NS(=O)(=O)c3ccc(C)cc3)c[nH]c2c1	2.7	-	-	-	-	-	-
CS(=O)c1ccccc1O (centres undefined)	-	-	.	.	-	.	.
O=C(C1CC1)N1[C@@H]2CN(S(=O)(=O)c3ccccc3)c3ccccc3[C@@H]2[C@@H]1CO	-	-	-	-	-	.	.
COc1cc(OC)cc(C(=O)NNC(=O)c2ccccn2)c1	-	-	-	-	-	.	.
CCOC(=O)Cc1csc(NC(=O)Cc2ccccc2[N+](=O)[O-])n1	-	-	.	.	-	.	.
CNC[C@@H]1OCCCC[C@@H](C)Oc2ccc(N(C)C)cc2C(=O)N([C@H](C)CO)C[C@@H]1C	.	.	-	-	.	.	.
CC(C)CCNC(=O)c1onc(CSc2ccncc2)c1C(=O)NCCC(C)C	18	-	-	-	-	-	8.3µM
COC(=O)C[C@H]1CC[C@H]2[C@@H](COc3ccc(NC(=O)c4ccc(F)c(F)c4)cc3C(=O)N2C)O1	.	-	-	-	-	.	.
CC1CN(C(=O)C(C)N2CCN(c3ccccc3Cl)CC2)CC(C)O1 (centres undefined)	17	-	.	-	-	-	-
COC12CC(=O)C(C(C)=O)=C(O)C1(C)c1c(O)c(C)c(O)c(C(C)=O)c1O2 (centres undefined)	1.4	-	-	.	-	-	-
CNC[C@H]1Oc2ccc(NC(=O)Cc3cn(C)c4ccccc34)cc2C(=O)N([C@H](C)CO)C[C@H]1C	3.7	-	-	-	-	.	-
O=C(O/N=C1\CCCc2ccccc21)C1CC1	2.7	-	-	-	-	-	-
C[C@H](CO)N1C[C@H](C)[C@@H](CN(C)S(=O)(=O)c2ccccc2)Oc2ncc(C#CCN(C)C)cc2C1=O	-	-	-	-	-	.	.
Cc1ccc(NC(=O)CN2C(=O)NC(Cc3c[nH]c4ccccc34)C2=O)cc1 (centres undefined)	1.7	-	-	.	-	-	-
OC[C@@H]1[C@H](c2ccc(-c3cccnc3)cc2)[C@H]2CN(Cc3ccccn3)CCCCN12	1.5	-	-	-	-	-	-
CC(C)NC(=O)Nc1ccc2c(c1)CC(=O)N([C@@H](C)CO)C[C@@H](C)[C@H](CN(C)Cc1ccc(C(=O)Nc3ccccc3N)cc1)O2	-	-	-	-	-	.	.
C[C@H]1CCCCO[C@H](CN(C)C(=O)Nc2ccc(F)cc2)[C@@H](C)CN([C@@H](C)CO)C(=O)c2cc(NC(=O)C3CCCCC3)ccc2O1	-	-	-	-	-	.	.
CN(C)C(=O)C[C@H]1CC[C@H]2[C@@H](COC[C@H](O)CN2C(=O)C2CC2)O1	-	-	-	-	-	.	.
